# GPR7 antagonist – blocks human GPR7 receptor signaling; P48145; GPR7-expressing cells, fluorescence antagonist assay; inhibition, % at 4.4 µM; actives 1.1% (n = 290,000); in the data active = inhibition above about 16%, passing the limit was not always enough;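 also: cells stimulated with the agonist NPW; 0% = agonist with vehicle and 100% = vehicle without agonist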
# TAAR1 antagonist – antagonists of human TAAR1. inhibition, % at 3 µM. actives 1.5% (n = 360,000). Q96RJ0. AID 624466. CHO RD-HGA16 TAAR1, Fluo-8 calcium fluorescence, antagonist;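 active = inhibition above a per-plate cutoff, the mean inhibition of test compounds on that plate plus 3 SD, cut at about 49% in these data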;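 also: 0% = DMSO plus EC80 beta-PEA response and 100% = DMSO alone without agonist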
# Target sequence (Q96RJ0 whole entry, looked up): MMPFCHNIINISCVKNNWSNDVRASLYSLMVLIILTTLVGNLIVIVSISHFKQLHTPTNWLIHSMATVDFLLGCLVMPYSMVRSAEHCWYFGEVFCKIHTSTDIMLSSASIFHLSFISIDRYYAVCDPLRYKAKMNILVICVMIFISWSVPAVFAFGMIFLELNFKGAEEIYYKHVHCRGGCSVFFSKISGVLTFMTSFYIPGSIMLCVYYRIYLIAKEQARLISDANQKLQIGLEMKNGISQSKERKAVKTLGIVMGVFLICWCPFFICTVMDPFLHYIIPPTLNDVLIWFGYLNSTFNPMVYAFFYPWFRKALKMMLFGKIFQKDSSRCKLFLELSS
#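 Assay system: RD-HGA16 CHO cells with stable hTAAR1 and Gα16 / Reagent: EC80 β-phenethylamine stimulus / Doses: 3 µM, single point / Timing: dye loading 75 min at 37 °C, then 30 min room temperature / Measured by: Fluo-8 intracellular calcium dye fluorescence, real-time kinetic reads / Controls: vehicle wells and EC80 agonist wells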
# OX1R antag-1 – OX1R (human) antagonism; O43613; OX1R-expressing cells, FRET antagonist read-out; inhibition, % at 6.6 µM; actives 1.8% (n = 330,000); in the data active = inhibition mostly above about 38%, no sharp cut-off; inactive = mostly below about 40%;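 also: 0% = agonist challenge alone and 100% = reference antagonist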
# CHO parental Ca – signal in parental CHO cells, OX1R antagonist counter-screen; parental CHO-K1, ATP-induced calcium, Fluo-8 fluorescence; inhibition, % at 5.6 µM; actives 0.63% (n = 330,000); AID 463079;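 active = inhibition above that plate's mean sample inhibition plus 3 SD, cut at about 26% in these data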;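 also: 0% = ATP-challenged DMSO wells and 100% = DMSO wells without ATP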
#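 Material: Parental CHO cells | Reagent: ATP | Compound dosing: Single nominal dose of 5.6 µM per compound | Detection: Intracellular calcium via Fluo-8 no-wash fluorescent dye | Read-out: % inhibition of ATP-induced calcium mobilization | Benchmarks: Low control ATP plus DMSO, high control DMSO only | Replicates: Singlicate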
# TAAR1 agonist – human TAAR1 agonism | Q96RJ0 | CHO RD-HGA16 TAAR1, Fluo-8 calcium fluorescence; vehicle wells 0%, saturating PEA agonist 100% | activation, % at 3 µM | actives 0.99% (n = 360,000) | AID 624467;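 active = activation above the mean activation of all test compounds in the run plus 3 SD, cut at about 38% in these data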
#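 Assay system – CHO-derived RD-HGA16 cells with stable Gα16 and human TAAR1 · Compound dosing – one-point dosing at 3 µM (nominal) · Incubation – 17-24 h seeding, 75 min 37 °C dye, 30 min RT · Measured by – kinetic Fluo-8 calcium fluorescence · Control set – DMSO vehicle as 0%, PEA at EC100 as 100% · Repeats – single well for each compound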
# OX1R antag-2 – antagonists of human orexin 1 receptor; O43613; CHO/OX1R cells, Fluo-8 calcium fluorescence, orexin A; inhibition, % at 5 µM; actives 0.43% (n = 330,000); AID 434989;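 active = inhibition above its plate's threshold, mean inhibition of all tested compounds on the plate plus 3 SD, cut at about 37% in these data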;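 also: 0% = orexin A challenge wells and 100% = SB-334867-A antagonist wells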
# * = called active by the depositor; · = no result given. Sampled rows, rich in hits. Any-hit rate of the full collection: about 4.6%.
SMILES,GPR7 antagonist,TAAR1 antagonist,OX1R antag-1,CHO parental Ca,TAAR1 agonist,OX1R antag-2
O=C(N/N=C/c1cccc([N+](=O)[O-])c1)c1cc[n+](CCO)cc1,-5,-8,69*,1,0,-4
Cc1cccc(C)c1NC(=O)C1(C)CSCC(=O)N1CCC(C)C (stereo not given),·,-15,·,·,0,·
CS(=O)(=O)C1=NSC2=NC(=O)/C(=C\c3cccn3-c3ccccc3Cl)C(=N)N21,-16,21,64*,-14,5,-24
O=c1c(/C=N/O)c(Nc2ccccc2)nc2ccccn12,-12,-31,73*,0,1,9
COc1ccc(C2CC(=O)C(c3cc(OC)c(OC)c(OC)c3)=CN2Cc2ccccc2)cc1 (stereo not given),·,-12,·,·,-1,·
Cc1c(C(=O)NNC(=O)c2ccccc2O)oc2ccc(Br)cc12,·,-4,8,64*,4,-3
C=CC[C@H](CC(=O)N(CCO)Cc1ccccc1)C(=O)N[C@H](COC(=O)[C@@H](CC=C)Cc1ccc(F)cc1)Cc1c[nH]c2ccccc12,·,59*,16,-5,15,19
O=C(c1sc2cc([N+](=O)[O-])ccc2c1Cl)N1CCOCC1,9,-10,75*,-9,5,-13
CC(=O)Nc1cccc(NC(=O)Cc2cccs2)c1,-15,5,6,-10,-1,-6
CCc1nnc(NC(=O)CN2CCN(Cc3cccc(OC)c3)CC2)s1,-7,-2,2,8,4,-17
O=C(NCc1cccs1)c1csc([C@@H]2O[C@H](CO)[C@H](O)[C@H](O)[C@H]2O)n1,·,-32,·,·,2,·
CCCCCn1c(C)c(CC(=O)Nc2ccc(Oc3cccnc3)c(C)c2)c2ccccc21,·,9,·,·,-2,·
COc1cc(CNCCc2ccccc2)ccc1OCC(=O)NC(C)(C)C,-11,-1,10,-12,67*,-39
O=C1c2ccccc2C(=O)N1CCCCCc1nc(-c2ccccc2)no1,-20,15,74*,-12,9,27
Cc1ccccc1NC(=O)c1cc(S(=O)(=O)N2CCOCC2)ccc1F,4,8,47*,-1,7,0
Oc1ccc(N=Nc2ccc3ccccc3c2)cc1,-3,13,-1,43*,0,5
Oc1ccc(Cl)cc1C=Nc1ccc2c3c(cccc13)CC2,4,-9,13,59*,3,62*
CCC1CCCCN1CCCNC(=O)c1ccc(CS(=O)(=O)Cc2ccc(Cl)cc2)o1 (stereo not given),1,-3,-3,-3,2,-6
O=C(Nc1cc([N+](=O)[O-])ccc1Cl)C(Sc1ccccc1)c1ccccc1 (stereo not given),-3,22,16,-11,0,-18
CC(C)CC(=O)Nc1ncc([N+](=O)[O-])s1,11,-18,24,-4,2,3
COc1ccccc1CNC(=O)CN(c1ccc(C)cc1)S(=O)(=O)c1c(C)noc1C,-12,31,71*,-27,3,5
CCOC(=O)c1c(NC(=O)CSc2nc3cc(Cl)ccc3s2)sc(C(C)=O)c1C,7,-15,6,-7,-1,-13
CCCCNc1cccc2c1S(=O)(=O)N[C@H](Cc1ccccc1)CO2,·,43,·,·,-1,·
Cc1ccc(-c2cc(NC(=O)Cc3c[nH]c4ccccc34)ccc2N(C)c2cccnc2)cc1,·,5,·,·,1,·
CNc1ccccc1C(=O)OCC(=O)c1ccccc1,-6,·,27,-15,·,-33
O=c1[nH]c(=S)[nH]c2c1C(c1ccc(F)cc1)OC(CCC(F)(F)F)C2 (stereo not given),·,-11,·,·,1,·
COC(=O)C(C)Oc1cc(OC(C)C(=O)OC)c2c(-c3ccccc3)cc(=O)oc2c1 (stereo not given),-8,32,-2,-20,5,-59
O=C(NCCC(=O)N1CCN(c2ccccn2)CC1)c1ccc([N+](=O)[O-])cc1,·,-21,35*,-10,7,-5
O=S1(=O)N[C@H](Cc2ccccc2)COc2cccc(N3CCCCC3)c21,·,14,·,·,1,·
CCCCCCCC[n+]1cccc2c3ccccc3ccc21,67*,1,20,63*,1,36
